Source: ChEMBL document CHEMBL1821722, “Design, synthesis and biological evaluation of novel desmuramyldipeptide analogs” (Eur J Med Chem, 2011)

Key:
[1] = tested on: THP-1; test: Immunomodulatory effect in human THP1 cells assessed as increase in LPS-induced TNF-alpha release at 20.2 uM after 24 hrs by sandwich ELISA relative to LPS; assay type: functional
Method in brief: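 THP-1 cells at 10⁶ cells/ml in RPMI 1640 with 10% heat-inactivated FCS. Co-incubated 24 h with compound (0.2–200 µM) plus E. coli 0127:B8 LPS 1 ng/ml, DMSO vehicle ≤0.2% final. TNF-α in supernatant expressed as % of LPS-induced release, mean ± SD of 6 samples.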

[2] = tested on: THP-1; test: Cytotoxicity against human THP1 cells assessed as LDH release at 20.2 uM; assay type: cell-based; conditions: thp-1, 20.2 µM
Method in brief: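 LDH leakage into the medium used as the cytotoxicity read-out, taken at the highest concentration tested.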

[3] = tested on: PBMC; test: Cytotoxicity against human PBMC assessed as LDH release at 20.2 uM; assay type: cell-based
[4] = tested on: THP-1; test: Toxicity in human THP1 cells assessed TNF-alpha release at 20.2 uM after 24 hrs by sandwich ELISA; assay type: cell-based; conditions: thp-1, 24 h
Method in brief: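 THP-1 in supplemented RPMI 1640 co-incubated 24 h with 20.2 µM compound and 1 ng/ml LPS, DMSO ≤0.2%. TNF-α release expressed as % of the LPS-only response, mean ± SD of 6 samples, Mann-Whitney U test.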

[5] = tested on: PBMC; test: Immunomodulatory effect in human PBMC cells assessed as increase in LPS-induced TNFalpha release at 20.2 uM after 18 hrs by flow cytometry analysis relative to LPS; assay type: functional
Method in brief: (§1)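 Human PBMC isolated from healthy-donor buffy coats on a Ficoll-Paque gradient. Cultured in RPMI 1640 with 10% heat-inactivated FCS, 2 mM L-glutamine and 50 µM 2-mercaptoethanol. 0.5 × 10⁶ cells exposed to 20.2 µM compound plus 10 ng/ml LPS, DMSO ≤0.1%, for 18 h at 37 °C in 5% CO₂. Supernatant cytokines measured by flow cytometric bead assay. Values are % of LPS alone, mean ± SD of 4 samples, two donors.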

[6] = tested on: PBMC; test: Immunomodulatory effect in human PBMC cells assessed as increase in LPS-induced IL-10 release at 20.2 uM after 18 hrs by flow cytometry analysis relative to LPS; assay type: functional; method in brief: as §1
[7] = tested on: PBMC; test: Immunomodulatory effect in human PBMC cells assessed as increase in LPS-induced IL-6 release at 20.2 uM after 18 hrs by flow cytometry analysis relative to LPS; assay type: functional; method in brief: as §1
[8] = tested on: PBMC; test: Immunomodulatory effect in human PBMC cells assessed as LPS-induced IL1-beta release at 20.2 uM after 18 hrs by flow cytometry analysis relative to LPS; assay type: functional; method in brief: as §1
[9] = tested on: PBMC; test: Immunomodulatory effect in human PBMC cells assessed as increase in LPS-induced IL-8a release at 20.2 uM after 18 hrs by flow cytometry analysis relative to LPS; assay type: functional; method in brief: as §1
[10] = tested on: PBMC; test: Immunostimulatory effect in human PBMC cells assessed as increase in […]/ionomycin-induce TNFalpha release at 20.2 uM after 18 hrs by flow cytometry analysis relative to PMA and ionomycin; assay type: functional
Method in brief: (§2)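 PBMC prepared from donor buffy coat on Ficoll-Paque and kept in supplemented RPMI 1640. Cells (0.5 × 10⁶) given 20.2 µM compound with PMA 3.33 ng/ml and ionomycin 500 nM (final) for 18 h at 37 °C, 5% CO₂. Supernatant IL-1β, IL-6, IL-8, IL-10 and TNF-α read by flow cytometry. Expressed relative to PMA/ionomycin alone, mean ± SD of 4 samples, two donors.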

[11] = tested on: PBMC; test: Immunostimulatory effect in human PBMC cells assessed as increase in […]/ionomycin-induce IL-10 release at 20.2 uM after 18 hrs by flow cytometry analysis relative to PMA and ionomycin; assay type: functional; method in brief: as §2
[12] = tested on: PBMC; test: Immunostimulatory effect in human PBMC cells assessed as increase in […]/ionomycin-induce IL-6 release at 20.2 uM after 18 hrs by flow cytometry analysis relative to PMA and ionomycin; assay type: functional; method in brief: as §2
[13] = tested on: PBMC; test: Immunostimulatory effect in human PBMC cells assessed as increase in […]/ionomycin-induce IL1-beta release at 20.2 uM after 18 hrs by flow cytometry analysis relative to PMA and ionomycin; assay type: functional; method in brief: as §2
[14] = tested on: PBMC; test: Immunostimulatory effect in human PBMC cells assessed as increase in […]/ionomycin-induce IL-8a release at 20.2 uM after 18 hrs by flow cytometry analysis relative to PMA and ionomycin; assay type: functional; method in brief: as §2
[15] = tested on: PBMC; test: Immunosuppressive effect in human PBMC cells assessed as […] in […]/ionomycin-induce TNFalpha release at 20.2 uM after 18 hrs by flow cytometry analysis relative to PMA and ionomycin; assay type: functional; method in brief: as §2
[16] = tested on: PBMC; test: Immunosuppressive effect in human PBMC cells assessed as […] in […]/ionomycin-induce IL-10 release at 20.2 uM after 18 hrs by flow cytometry analysis relative to PMA and ionomycin; assay type: functional; method in brief: as §2
[17] = tested on: PBMC; test: Immunosuppressive effect in human PBMC cells assessed as […] in […]/ionomycin-induce IL-6 release at 20.2 uM after 18 hrs by flow cytometry analysis relative to PMA and ionomycin; assay type: functional; method in brief: as §2
[18] = tested on: PBMC; test: Immunosuppressive effect in human PBMC cells assessed as […] in […]/ionomycin-induce IL1-beta release at 20.2 uM after 18 hrs by flow cytometry analysis relative to PMA and ionomycin; assay type: functional; method in brief: as §2
[19] = tested on: PBMC; test: Immunosuppressive effect in human PBMC cells assessed as […] in […]/ionomycin-induce IL-8a release at 20.2 uM after 18 hrs by flow cytometry analysis relative to PMA and ionomycin; assay type: functional; method in brief: as §2
[20] = tested on: PBMC; test: Immunomodulatory effect in human PBMC cells assessed as decrease in LPS-induced IL-10 release at 20.2 uM after 18 hrs by flow cytometry analysis relative to LPS; assay type: functional; set-up: scale not given: the % may be the effect or the level left; method in brief: as §1
[21] = tested on: PBMC; test: Immunomodulatory effect in human PBMC cells assessed as decrease in LPS-induced IL-6 release at 20.2 uM after 18 hrs by flow cytometry analysis relative to LPS; assay type: functional; set-up: scale not given: the % may be the effect or the level left; method in brief: as §1
[22] = tested on: PBMC; test: Immunomodulatory effect in human PBMC cells assessed as decrease in LPS-induced IL-8a release at 20.2 uM after 18 hrs by flow cytometry analysis relative to LPS; assay type: functional; set-up: scale not given: the % may be the effect or the level left; method in brief: as §1

| Compound | Activity [1] [%] | Activity [2] | Activity [3] | Activity [4] | Activity [5] [%] | Activity [8] [%] | further results |
| --- | --- | --- | --- | --- | --- | --- | --- |
| C[C@H](NC(=O)CCNC(=O)c1cc2ccccc2[nH]1)c1noc(CCC(=O)O)n1 | 113.4 | Non-toxic | Non-toxic | Non-toxic | – | – | – |
| CCCCOC(=O)[C@@H](CCC(N)=O)NC(=O)[C@H](C)NC(=O)[C@@H](C)O[C@H]1[C@H](O)[C@@H](CO)OC(O)[C@@H]1NC(C)=O (stereo partly drawn) [MURABUTIDE] | 182.6 | Non-toxic | Non-toxic | Non-toxic | 696.5 | 416.5 | Activity [6]: 559%; Activity [7]: 594.5%; Activity [9]: 107%; Activity [10]: 332.5%; Activity [11]: 158.5%; Activity [12]: 439.5%; Activity [13]: 2964.5%; Activity [14]: 152% |
| CCOC(=O)CC[C@@H](NC(=O)[C@H](C)NC(=O)C1=C2c3ccccc3S(=O)(=O)N2CCC1)C(N)=O | 122 | Non-toxic | Non-toxic | Non-toxic | 122.5 | 95 | Activity [6]: 105.5%; Activity [7]: 120%; Activity [9]: 94.5%; Activity [10]: 142%; Activity [11]: 82.5%; Activity [12]: 139.5%; Activity [13]: 406%; Activity [14]: 134% |
| C[C@H](NC(=O)C1CCCN2C1c1ccccc1S2(=O)=O)C(=O)N[C@H](CCC(=O)O)C(=O)O (stereo partly drawn) | 110.5 | Non-toxic | Non-toxic | Non-toxic | – | – | – |
| C[C@H](NC(=O)CNC(=O)c1cc2ccccc2[nH]1)C(=O)N[C@H](CCC(=O)O)C(=O)O | 118.5 | Non-toxic | Non-toxic | Non-toxic | 103.5 | 78 | Activity [15]: 63.5%; Activity [16]: 75.8%; Activity [17]: 42.5%; Activity [18]: 96.5%; Activity [19]: 90%; Activity [20]: 68.5%; Activity [21]: 76.8%; Activity [22]: 95.5% |
| C[C@H](NC(=O)CNC(=O)c1cc2ccccc2[nH]1)C(=O)N[C@H](CCC(=O)O)C(N)=O | 126.2 | Non-toxic | Non-toxic | Non-toxic | 101 | 90.5 | Activity [15]: 93.5%; Activity [16]: 102%; Activity [17]: 76%; Activity [18]: 91.5%; Activity [19]: 98.5%; Activity [20]: 71.5%; Activity [21]: 74%; Activity [22]: 98.5% |
| C[C@H](NC(=O)C1=C2c3ccccc3S(=O)(=O)N2CCC1)C(=O)N[C@H](CCC(=O)O)C(=O)O | 113.3 | Non-toxic | Non-toxic | Non-toxic | – | – | – |
